Screens from PubChem.
LMPTP block: LMPTP (human) inhibition; recombinant LMPTP-A, OMFP fluorogenic substrate, fluorescence intensity; inhibition, % at 20 µM; hit rate 0.22% among 360,000; AID 651560;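 active = compounds that cut the enzyme signal by at least half of the control window in the single-dose screen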
Target sequence (P24666 whole entry, looked up): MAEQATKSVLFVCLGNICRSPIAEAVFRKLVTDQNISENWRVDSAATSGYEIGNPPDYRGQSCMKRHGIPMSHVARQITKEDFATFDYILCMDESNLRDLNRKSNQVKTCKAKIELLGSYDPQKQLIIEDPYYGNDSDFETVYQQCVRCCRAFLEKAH
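Test system – LMPTP-A phosphatase enzyme · Quantity – 0.625 nM LMPTP-A final · Reagent – OMFP substrate, 400 µM final · Dosing – one test concentration per compound, 20 µM, with 3% DMSO overall · Timing – 50 min enzyme reaction at room temperature, protected from light · Detection – fluorescence intensity · Controls – substrate-only low control, DMSO enzyme-plus-substrate high control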
DNMT1 inh: blocks human DNA methyltransferase DNMT1; DNMT1 molecular beacon, Hinp1I cleavage, fluorescence; hit rate 0.83% among 360,000; P26358; inhibition (reported as % activation of signal), % at 10 µM; in the data active = inhibition above about 50%
STEP block: blocks human striatal-enriched tyrosine phosphatase | P54829 | recombinant STEP, OMFP fluorogenic substrate, fluorescence | inhibition, % at 20 µM | hit rate 0.25% among 360,000;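 active = inhibition at 20 µM, scaled per plate between control wells, above about 37%, limit read from the data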
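Assay system: isolated STEP enzyme. Buffer or medium: pH 6.0 Bis-Tris with DTT and Tween 20. Also added: fluorogenic phosphatase substrate OMFP at 25 µM final. Dosing: 20 µM, 1% DMSO. Timing: 20 min reaction, room temperature, in the dark. Measured by: fluorescence intensity, excitation 480 nm, emission 540 nm. Evaluation: normalized % inhibition.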
Scp-1 inhibitor: inhibitors of human Scp-1 phosphatase; AID 493091; hit rate 0.88% among 340,000; Recombinant Scp1, phosphopeptide, malachite green phosphate absorbance; Q9GZU7; inhibition, % at 20 µM;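 active = inhibition above about 50% at 20 µM, limit read from the data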
Target sequence (Q9GZU7 76-261 limits assumed): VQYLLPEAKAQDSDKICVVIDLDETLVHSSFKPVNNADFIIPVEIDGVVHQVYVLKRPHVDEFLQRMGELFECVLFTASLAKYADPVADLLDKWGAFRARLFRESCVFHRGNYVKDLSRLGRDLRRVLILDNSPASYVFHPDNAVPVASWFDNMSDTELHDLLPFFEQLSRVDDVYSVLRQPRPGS
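System: truncated SCP-1 phosphatase (76-261aa); medium: Tris acetate buffer pH 5.5 with MgCl2 and Tween-20; incubation: 45 min room-temperature reaction, 5 min colour, 30 min stabiliser; compound: single 20 µM dose, 1% DMSO; reagent: Phosphorylated 17-residue peptide substrate; read-out: % inhibition at 20 µM; technique: colorimetric free-phosphate detection, absorbance 630 nm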
SUMO1 PPI mod: modulators of human SUMO1-mediated protein-protein interactions. P63165. SUMO1 binding to a labelled peptide, TR-FRET, 1 h. inhibition, % at 20 µM. hit rate 0.33% among 360,000. AID 602429; in the data active = inhibition above about 37%
Target sequence (P63165 whole entry, looked up): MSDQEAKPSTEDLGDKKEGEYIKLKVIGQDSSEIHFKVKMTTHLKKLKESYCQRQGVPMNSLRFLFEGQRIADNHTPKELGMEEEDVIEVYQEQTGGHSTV
GRK2 aptamer HTS: inhibitors of human GRK2 displacing RNA aptamer | P25098 | bead flow cytometry, FAM-aptamer displacement from GRK2 | inhibition of aptamer binding, % at 10 µM | AID 488847 | hit rate 0.59% among 330,000;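 active = inhibition of aptamer binding above 40%, roughly 3 SD of noise, on plates passing a quality check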;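 also: median bead fluorescence of bound FAM aptamer so fluorescent compounds give negative values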
Hits are given with their value; n = inactive; x = no result given. This is a sample that favours compounds with a hit; in the whole collection about 2.2% have one here.

SMILES	LMPTP block	DNMT1 inh	STEP block	Scp-1 inhibitor	SUMO1 PPI mod	GRK2 aptamer HTS
c1ccc2c(NCCc3c[nH]c4ccccc34)c3ccccc3nc2c1	56.9	72.4	n	n	n	n
CCNC(=O)C1(C)CCCN(Cc2noc(-c3c(C)noc3C)n2)C1 (stereo unspecified)	n	n	n	x	n	x
COC(=O)N1CCCCC1c1cc(C(=O)NCc2ccc(Cl)c(Cl)c2)no1 (stereo unspecified)	n	n	n	x	n	x
CCOCc1nnc(NC(=O)c2ccco2)s1	n	n	n	n	n	n
COc1cccc(NC(=O)CN(C)C(C)C(=O)NC(=O)NC2CCCCC2)c1 (stereo unspecified)	n	n	n	n	n	n
Oc1ccc(N=Cc2ccc(OCc3ccccc3)cc2)cc1	n	n	n	n	63	n
Cc1cc(N/N=C/c2ccccc2O)c2ccccc2n1	51	n	n	n	n	n
O=C(NCCc1ccccn1)c1c(-c2ccsc2)sc2ccccc12	n	n	n	100	n	70
Cc1cc(C(=O)NC2CCCc3c2cnn3-c2ccc(C)c(C)c2)n(C)n1 (stereo unspecified)	n	n	n	79	n	n
COc1cc(-c2noc(C)c2/C=C/c2ccc(C(=O)O)cc2)cc(OC)c1OC	n	60.6	n	n	n	n
Nc1cc2[nH]c(=O)c3ccccc3c2cc1[N+](=O)[O-]	n	n	n	n	50	x
C[N+]1(CC(O)COCC2COc3ccccc3O2)CCOCC1 (stereo unspecified)	n	n	n	106	n	n
CCOC(=O)c1c(C)oc2cc(Br)c(O)c(Br)c12	n	n	n	n	45	n
CCOC(=O)c1ccc(Nc2sc(C(=O)c3cccc([N+](=O)[O-])c3)c(N)c2C#N)cc1	n	n	n	n	53	n
NC(=O)c1ccc2c(=O)n3c(-c4cc(Cl)c(N)c(Cl)c4)csc3nc2c1	n	n	n	n	56.2	n
CC(Sc1nc(=O)cc(N)n1CCc1ccccc1)C(=O)NCc1ccccc1 (stereo unspecified)	n	n	n	n	n	n
CS(=O)(=O)N(CC(N)=O)c1cccc(Br)c1	n	n	n	n	n	n
O=S(=O)(c1cccnc1)N1CCCC(Nc2ccc(F)c(F)c2)C1 (stereo unspecified)	n	n	n	x	n	x
Cc1nc2ccccc2c2oc(C(=O)N3CCN(c4ccc([N+](=O)[O-])cc4)CC3)cc12	n	n	n	n	50.4	n
COc1cc(CNC(=O)c2cc(-c3ccc(F)cc3OC)n[nH]2)cc(OC)c1	n	n	n	x	n	x
CCN(CC)CCNC(=O)C1(c2ccccc2)CCCCC1	n	n	n	n	47	x
COCCNc1nc(NCc2ccc(C(C)C)cc2)c2sccc2n1	51	n	n	x	n	x
COCCCNC1=C(Cl)C(=O)c2ccccc2C1=O	n	n	n	n	n	n
OCCCNc1c2ccccc2nc2ccccc12	n	66.8	n	n	n	n
CO/N=C(/C(=O)N[C@@H]1C(=O)N2C(C(=O)O)=CCS[C@H]12)c1cnc(N)s1	n	97.8	77.5	x	105.8	n
SMILES	LMPTP block	DNMT1 inh	STEP block	Scp-1 inhibitor	SUMO1 PPI mod	GRK2 aptamer HTS
CCn1cc(C(=O)O)c(=O)c2cc(F)c(N3CCN(C(=S)NC(=O)c4ccccc4Br)CC3)cc21	68	n	n	n	n	n
COc1ccc(/C=C2\C(=O)NCC(=O)N2Cc2ccccc2)cc1	n	n	n	n	n	n
Cc1n[nH]c(=S)n(NC(=O)/C=C/C(=O)Nn2c(=S)[nH]nc(C)c2=O)c1=O	n	n	n	n	67	x
Cc1nc(CSc2nsc(/C=C/N(C)C)c2C#N)cs1	n	n	n	n	n	x
CC(=O)N1C[C@H]2CON(C)[C@H]2C[C@H]1c1cccc(-c2ccc(C#N)cc2)c1	n	n	n	x	n	x
O=C(Nc1ccccc1C(=O)O)c1ccc2c(c1)C(=O)N(c1cccc([N+](=O)[O-])c1)C2=O	n	n	n	n	n	n
O=C(O)COc1ccc(/C=N/NC(=O)c2ccc(-c3csc(Nc4ccc(Cl)cc4)n3)cc2)cc1	92	n	93	100	121	x
Cc1sc2ncnc(N[C@@H](CCC(=O)O)C(=O)O)c2c1C	n	n	n	n	n	n
Cc1ccc(NC(=S)NN(C)c2nc(C)cnc2C)cc1	n	n	n	n	40	n
Cc1ccc(N2CCN(C(C(=O)Nc3c(C)cccc3C)c3ccccc3OC(F)(F)F)CC2)cc1 (stereo unspecified)	n	x	x	x	n	x
C#CCOCCOCCOCCNc1nc(N2CCN(C(=O)CCCCCCCCCCNC(=O)[C@@H](CCSC)n3cc(CCO)nn3)CC2)nc(N2CCN(C(=O)CCCCCCCCCCNC(=O)[C@H]([C@@H](C)CC)n3cc(CCCCN=C(N)N)nn3)CC2)n1	n	n	n	n	90.3	n
Oc1[nH]c2ccccc2c1N=Nc1ccccc1Cl	n	53.9	n	n	n	x
O=C(O)c1cc(N/N=C/c2ccc(-c3ccccc3)cc2)ccc1Cl	n	n	n	n	n	43.0
O=C(NC1CCCCC1)OC1CC2CC1[C@H]1CCCCN1C2=O (stereo partly specified)	n	x	x	x	n	x
CCOc1cc(/C=C(/C#N)C(=O)Nc2ccc(OC)cc2)ccc1OCc1ccc(C(=O)O)cc1	80.3	n	n	n	n	n
C[C@@H]1CN([C@@H](C)CO)C(=O)CCCn2nncc2CO[C@@H]1CN(C)S(=O)(=O)c1ccc(Oc2ccccc2)cc1	n	n	n	x	n	x
O=C(COC(=O)c1ccccc1OC(F)F)Nc1ccc2[nH]c(=O)[nH]c2c1	n	n	n	n	40	n
O=[N+]([O-])c1ccc(CSc2ccc(S(=O)(=O)N3CCCCCC3)cn2)cc1	n	n	n	n	n	x
CCn1cc(C(=O)O)c(=O)c2cc(F)c(N3CCN(C(=S)NC(=O)c4c(OC)cccc4OC)CC3)cc21	65	n	n	n	n	n
CC(=O)Nc1ccc(S(=O)(=O)Nc2nc3cc4c(cc3nc2Cl)OCCO4)cc1	n	n	n	n	n	n
Cc1cccc(N2CC34C=CC(O3)C(C(=O)O)C4C2=O)c1 (stereo unspecified)	n	n	n	n	n	n
COc1cc(C#N)c(NC(=S)N2CCN(C(=O)c3ccco3)CC2)cc1OC	n	n	n	x	n	x
CCOC(=O)c1c(C)cc2c(CO)n[nH]c(=O)c2c1C	n	n	n	x	n	x
COc1ccc2c(C)cc(SCC(=O)Nc3cc(C(N)=O)cc(C(N)=O)c3)nc2c1	n	n	n	n	n	n
CC1CCc2c(sc3ncn(CC(=O)N=Nc4c(O)[nH]c5ccccc45)c(=O)c23)C1 (stereo unspecified)	n	53.5	n	n	n	n
CC(C)NC(=O)C1(C)Cc2c(-c3ccc(N(C)C)cc3)ccnc2O1 (stereo unspecified)	n	n	n	x	n	x
O=C(COC(=O)c1ccc(S(=O)(=O)N2CCCC2)cc1)Nc1cccc(Br)c1	n	n	n	n	n	n
N#C/C(=C\c1ccc(OCc2ccc(Cl)cc2)cc1)C(=O)Nc1cccc(C(=O)O)c1	n	61.6	57.7	n	66.0	n
CN(Cc1ccccc1)C1=CC(=[N+]2CCCCC2)CC(C)(C)C1	n	n	n	104.0	n	n
